Compound activity: PubChem, The Scripps Research Institute Molecular Screening Center
Sampled rows, rich in hits. Any-hit rate of the full collection: about 1.2%.
IDE cell activ: IDE (human) activation, cell-based; P14735; HEK cells, FAbeta-B cleavage, fluorescence polarization; 0% vehicle, 100% cell-free pure enzyme wells; activation, % at 5.96 µM; 0.073% of 340,000 active; AID 493087;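 active = activation above the mean of all tested compounds plus 3 SD, set per screening campaign, cut at about 17% in these data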
procasp3 activ: activators of human procaspase-3. P42574. recombinant procaspase-3 D3A, Ac-DEVD-pNA absorbance 405 nm. activation, % at 8.5 µM. 0.11% of 330,000 active;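 active = activation above the mean of all tested compounds plus 3 SD, cut at about 21% in these data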
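Test system: Procaspase-3 D3A mutant, all three cleavage aspartates alanine | Dosing: Single dose, 8.5 µM nominal compound, 0.8% DMSO | Schedule: 1 h preincubation, 2 h reaction | Technique: 405 nm absorbance of p-nitroaniline, reads at 0 and 120 min | Repeats: One well per compound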
TPT1 inhibitor: blocks Candida albicans tRNA 2'-phosphotransferase; recombinant caTPT1, FP RNA substrate dephosphorylation; inhibition, % at 5 µM; 0.81% of 300,000 active;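 active = inhibition above the mean of all tested compounds plus 3 SD, set per screening campaign, cut at about 24% in these data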
IDE inh: cellular human IDE inhibition | P14735 | HEK cells, FAbetaB cleavage, fluorescence polarization | inhibition, % at 5.59 µM | 0.41% of 320,000 active | AID 434962;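 active = percent inhibition above the average of all tested compounds plus 3 SD, set per screening campaign, cut at about 16% in these data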;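 also: IDE supplied by intact live HEK cells; FP after avidin binding of uncleaved biotin substrate so inhibition keeps polarization high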
procasp7 counter: counter-screen for procaspase-3 activators: activators of human procaspase-7; 0.093% of 330,000 active; activation, % at 8.5 µM; recombinant procaspase-7, Ac-DEVD-pNA absorbance 405 nm; D23A/D198A/D206A triple mutant, cannot self-cleave; scale: DMSO 0, 5 µM enzyme 100;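 active = percent activation above the screen-wide mean plus 3 SD, cut at about 25% in these data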
Target sequence (P55210 whole entry D23A/D198A/D206A): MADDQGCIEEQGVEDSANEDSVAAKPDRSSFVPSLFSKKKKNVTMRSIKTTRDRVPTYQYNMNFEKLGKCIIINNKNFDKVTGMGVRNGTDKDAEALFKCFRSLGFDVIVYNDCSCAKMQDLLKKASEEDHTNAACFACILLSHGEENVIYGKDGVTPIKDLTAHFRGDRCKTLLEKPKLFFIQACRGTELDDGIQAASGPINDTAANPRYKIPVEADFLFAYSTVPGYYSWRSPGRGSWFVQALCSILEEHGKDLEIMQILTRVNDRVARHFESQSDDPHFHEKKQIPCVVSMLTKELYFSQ
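Assay system: Uncleavable procaspase-7 mutant enzyme / Input: 2 µM procaspase-7 mutant as dispensed / Dosing: single nominal 8.5 µM compound dose, 0.8% DMSO final / Timing: 1 h enzyme–compound preincubation and 2 h substrate reaction, both 25 °C / Detection: p-Nitroaniline absorbance at 405 nm, read at 0 and 120 min / Replication: singlicate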
TPT1 inh confirm: confirmation of Candida albicans TPT1 inhibitors; shares compounds with TPT1 inhibitor; recombinant caTPT1, fluorescence polarization, RNase T1 coupled; inhibition, % at 5 µM; 74% of 2,400 active;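 active = inhibition above the primary screen limit, the mean inhibition of all tested compounds plus 3 SD, cut at about 25% in these data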
RNase T1 counter: RNase T1 inhibition in TPT1 counter-screen | shares compounds with TPT1 inhibitor | RNase T1 cleavage, fluorescence polarization, 1536-well | inhibition, % at 5 µM | 83% of 2,400 active | AID 2153;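 active = inhibition above the solvent-only control well mean plus 3 SD, limit set per screening run, cut at about 23% in these data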;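 also: inhibitors block cleavage so intact labeled substrate keeps polarization high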
Target sequence (P00651 whole entry, looked up): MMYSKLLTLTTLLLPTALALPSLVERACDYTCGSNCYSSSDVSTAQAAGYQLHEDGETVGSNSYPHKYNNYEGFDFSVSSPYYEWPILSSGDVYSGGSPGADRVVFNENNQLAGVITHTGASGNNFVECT
Each line names hits and unclear results; the compound was inactive in the other large screens (follow-up assays come after a bar, where shown).

CCSc1ncc(/C=N/Nc2ccc([N+](=O)[O-])cc2)n1C	TPT1 inhibitor 55.7 | TPT1 inh confirm 57.1 | RNase T1 counter 65.9
Cc1ccccc1-n1c(C)cc(/C=N/Nc2ccc([N+](=O)[O-])cn2)c1C	TPT1 inhibitor 37.6 | TPT1 inh confirm 41.2 | RNase T1 counter 56.5
COC(=O)/C(C#N)=C/c1ccc(OC(=O)c2ccccn2)cc1	TPT1 inhibitor 26.8 | TPT1 inh confirm inactive | RNase T1 counter 25.5
N#Cc1c(C(F)(F)F)cc(-c2ccccc2)nc1SCc1nc(N)nc(N2CCOCC2)n1	TPT1 inhibitor 46.5 | TPT1 inh confirm 55.6 | RNase T1 counter 59.8
CCN1C(=O)/C(=C/c2cn(C)nc2C)SC1=S	none
COc1ccccc1N1N=C(C(=O)c2ccccc2)C2C(=O)N(c3ccc(Br)cc3)C(=O)C21 (stereo not drawn)	none (no result: IDE cell activ)
COc1ccc(CCN2Cc3c(N)cccc3C2=O)cc1OC	none
COc1ccc(C2=C/C(=C\c3ccccc3OC(C)=O)C(=O)O2)cc1	none
CSCCC1NC(=O)N(CC(=O)N2CCc3ccccc3C2)C1=O (stereo not drawn)	none (no result: TPT1 inhibitor)
O=Cc1cn(CCOc2ccccc2F)c2ccccc12	none (no result: procasp3 activ, TPT1 inhibitor, IDE inh, procasp7 counter)
CCN(CC)c1ccc(-c2sc(Nc3ccccc3)n[n+]2-c2ccc(F)cc2)cc1	TPT1 inhibitor 95 | TPT1 inh confirm 120 | RNase T1 counter 117
O=C(Nc1ccc(S(=O)(=O)Nc2ncccn2)cc1)c1cnc(Cl)c(Cl)c1	none
Cc1ccc(C(=O)NCC(=O)OC(C)C(=O)Nc2ccc(N3CCOCC3)cc2)s1 (stereo not drawn)	none
O=C(c1ccc(O)cc1)c1ccc(O)cc1O	none
COc1ccc(CCN2Cc3c(cccc3[N+](=O)[O-])C2=O)cc1OC	TPT1 inhibitor 30 | TPT1 inh confirm inactive | RNase T1 counter inactive
CCCc1cc(C(=O)Nc2ccc(C(=O)c3ccc(F)cc3)cc2)n(C)n1	none
COc1cc2c(cc1OC)-c1cc(OCCN3CCOCC3)nc(=O)n1CC2	TPT1 inhibitor 24.5 | TPT1 inh confirm 32.0 | RNase T1 counter 43.8
Cc1c(C)c2ccc(OCC(=O)Nc3ccc(S(N)(=O)=O)cc3)c(C)c2oc1=O	none
Cn1cccc1C(=O)/C(C#N)=C/c1ccc(F)cc1	TPT1 inhibitor 52.8 | TPT1 inh confirm 79.7 | RNase T1 counter 95.6
O=[N+]([O-])c1ccc(N/N=C/c2ccccc2)c(F)c1	TPT1 inhibitor 27.1 | TPT1 inh confirm 43.5 | RNase T1 counter 54.4
CC1CN(CC(=O)NCc2ccc(Cl)cc2)CC(C)O1 (stereo not drawn)	none
N#C/C(=C/c1ccc(N2CCOCC2)o1)c1ccc(Cl)cc1	TPT1 inhibitor 163.4 | TPT1 inh confirm 165.4 | RNase T1 counter 155.2
CC[C@H](C)/C=C(C)/C=C/C1=CC2=CC(=O)[C@]3(C)OC(=O)[C@@H](C(C)=O)[C@@H]3C2=CO1	TPT1 inhibitor 27 | TPT1 inh confirm 29 | RNase T1 counter 40
CN(CCCC(=O)N1CCN(c2ncccn2)CC1)S(=O)(=O)c1ccc(F)cc1	none (no result: TPT1 inhibitor)
Cc1ccc(-n2c(SCC(=O)N3CCCc4ccccc43)nnc2-c2cccnc2)c(C)c1	none
COCCNCC(=O)Nc1ccc(OC(F)(F)F)cc1	TPT1 inhibitor 62 | TPT1 inh confirm inactive | RNase T1 counter inactive
N#Cc1ccc(-c2cccnc2)nc1SCC(=O)Nc1sc2c(c1C#N)CCC2	TPT1 inhibitor 46 | TPT1 inh confirm inactive | RNase T1 counter 29
Nc1c(C(=O)O)sc2nc(-c3ccccc3)cc(-c3ccc(F)cc3)c12	TPT1 inhibitor 28.8 | TPT1 inh confirm 27.3 | RNase T1 counter 38.5
COc1ccccc1N(C(=O)c1snc(C(N)=O)c1N)C(C(=O)NCc1ccccc1)c1ccc(O)cc1 (stereo not drawn)	none (no result: procasp3 activ, TPT1 inhibitor, IDE inh, procasp7 counter)
Cc1c(-n2cc(C(=O)c3cc(Br)ccc3O)cc(C#N)c2=O)c(=O)n(-c2ccccc2)n1C	TPT1 inhibitor 36.5 | TPT1 inh confirm 24.3 | RNase T1 counter 32.3
